Each structure is given as a SMILES string.

The target of assay [1] is Urease (Canavalia ensiformis, UniProt P07374). Description: (§1) Inhibition of jack bean urease assessed as ammonia production after 15 mins by indophenol method. Put shortly: (§2)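 Jack bean urease preincubated with test sample at 30 °C for 15 min in buffer containing 100 mM urea, pH 6.8. Ammonia measured by the indophenol method, using phenol reagent (1% w/v phenol, 0.005% w/v sodium nitroprusside) and alkali reagent (0.5% w/v NaOH, 0.1% active chloride NaOCl). Absorbance at 630 nm read after 50 min. Run in triplicate; % inhibition calculated from OD test/OD control; thiourea as standard.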
Urease, sequence (P07374 whole entry): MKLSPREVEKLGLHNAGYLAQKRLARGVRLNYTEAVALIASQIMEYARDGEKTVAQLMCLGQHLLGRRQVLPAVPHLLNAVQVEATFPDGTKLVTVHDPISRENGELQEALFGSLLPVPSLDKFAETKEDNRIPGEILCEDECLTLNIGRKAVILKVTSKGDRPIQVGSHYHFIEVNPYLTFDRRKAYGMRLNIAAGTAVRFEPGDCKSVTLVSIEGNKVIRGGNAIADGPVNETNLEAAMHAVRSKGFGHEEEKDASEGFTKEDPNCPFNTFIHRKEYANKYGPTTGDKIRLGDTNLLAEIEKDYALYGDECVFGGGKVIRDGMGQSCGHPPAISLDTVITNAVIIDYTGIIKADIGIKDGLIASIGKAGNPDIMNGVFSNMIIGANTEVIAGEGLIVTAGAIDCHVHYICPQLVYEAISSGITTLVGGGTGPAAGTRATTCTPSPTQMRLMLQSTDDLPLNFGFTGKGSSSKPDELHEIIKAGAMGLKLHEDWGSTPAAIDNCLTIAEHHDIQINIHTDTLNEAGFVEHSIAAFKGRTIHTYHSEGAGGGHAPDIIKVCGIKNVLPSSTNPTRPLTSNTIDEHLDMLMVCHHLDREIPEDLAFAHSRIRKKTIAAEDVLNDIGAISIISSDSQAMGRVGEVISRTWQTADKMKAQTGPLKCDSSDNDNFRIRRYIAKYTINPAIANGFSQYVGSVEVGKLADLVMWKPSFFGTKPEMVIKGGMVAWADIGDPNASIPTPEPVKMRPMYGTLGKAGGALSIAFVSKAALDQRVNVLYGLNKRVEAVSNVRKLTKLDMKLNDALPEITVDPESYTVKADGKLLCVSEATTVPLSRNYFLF

The target of assay [2] is Urease (Canavalia ensiformis) (UniProt P07374). The assay is described as §1. Details: inhibition: concentration or dose not given beside the values. Put shortly:
as §2

Assay [3] relates to Radical scavenging activity. Kind of assay: Antioxidant activity assessed as DPPH free radical scavenging activity in cell-free system after 30 mins. The format is functional. Put shortly: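 Compound dissolved in DMSO and DPPH in ethanol. Decrease in absorbance read at 515 nm after incubation. Percent radical scavenging calculated relative to a DMSO-treated control.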
In general terms: DPPH is a stable violet radical that fades when it is reduced.

Assay [4] is described as follows: Antioxidant activity assessed as Superoxide anion radical scavenging activity in cell-free system. In kind it is functional. Put shortly:
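NADH–NBT–PMS system in 0.1 M phosphate buffer, pH 7.4, with sample added from a 1 mM DMSO stock; other reagents made up in buffer. Run at room temperature. Superoxide followed as blue formazan formation at 560 nm.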

Urease (Canavalia ensiformis), sequence (P07374 whole entry, looked up): as the sequence (P07374 whole entry) above

Consider `Cc1ccc(-n2c(-c3cccc([N+](=O)[O-])c3)n[nH]c2=S)c(C)c1`, for which the IC50 is 45.6 µM in assay [1] and 242 µM in assay [3]. Besides, the inhibition in assay [2] was determined as 97%.
Taken in the same sequence, the figures for `Cc1ccc(-n2c(-c3ccc(Cl)cc3)n[nH]c2=S)c(C)c1` were 171 µM, 292 µM and 88.6%.
As to `Cc1cccc(-n2c(-c3ccccc3)n[nH]c2=S)c1C`, in assay [1], the IC50 amounted to 86 µM. For the same compound, the inhibition in assay [2] stood at 93.4%.
With `Cc1ccc(-c2nnc(Nc3c(C)cccc3C)s2)cc1`, the inhibition in assay [2] amounted to 27.1%.
With `Cc1ccc(Nc2nnc(-c3cccc([N+](=O)[O-])c3)s2)c(C)c1`, the IC50 in assay [4] was 131 µM; in assay [1] it was 398 µM. Further, the inhibition in assay [2] was 73.4%.
Consider `Cc1ccc(-n2c(-c3cccc(Cl)c3)n[nH]c2=S)c(C)c1`, for which the IC50 in assay [1] is 460 µM. For the same compound, the inhibition in assay [2] came to 53.1%.
Regarding `Cc1cccc(-n2c(-c3ccc(Cl)cc3)n[nH]c2=S)c1C`, the inhibition in assay [2] stood at 48.3%.
Turning to `NC(N)=S`, the 10% effect concentration (IC10) in assay [2] was 21 µM.
`Cc1cccc(C)c1-n1c(-c2ccccc2Cl)n[nH]c1=S`: the inhibition in assay [2] was determined as 48.3%.
On the same count and under the same terms, then `Cc1ccccc1-c1n[nH]c(=S)n1-c1cccc(C)c1C`, with 43.4%.
Take `Cc1cccc(Nc2nnc(-c3ccc(Cl)cc3)s2)c1C`: the IC50 in assay [4] turned out to be 139 µM; in assay [1], 484 µM. In addition, in assay [2], the inhibition worked out at 52.8%.
In the case of `Cc1ccc(Nc2nnc(-c3ccc([N+](=O)[O-])cc3)s2)c(C)c1`, the IC50 in assay [4] stood at 94.8 µM. Further, the inhibition in assay [2] was 7.2%.
Take `Cc1cccc(C)c1Nc1nnc(-c2ccccc2Cl)s1`: the IC50 in assay [1] turned out to be 313 µM. In addition, the inhibition in assay [2] was 82.8%.
Turning to `Cc1ccc(-c2n[nH]c(=S)n2-c2c(C)cccc2C)cc1`, in assay [2], the inhibition came to 6.8%.
As to `Cc1cccc(C)c1-n1c(-c2ccc(Cl)cc2)n[nH]c1=S`, the inhibition in assay [2] turned out to be 7.5%.
`Cc1cccc(Nc2nnc(-c3ccccc3)s2)c1C`: the IC50 in assay [1] stood at 426 µM. Also, in assay [2], the inhibition stood at 56.8%.
Taken in the same sequence, the figures for `Cc1cccc(C)c1-n1c(-c2cccc(Cl)c2)n[nH]c1=S` were 357 µM and 64.8%.
Turning to `Cc1cccc(C)c1Nc1nnc(-c2ccc(Cl)cc2)s1`, the figures for the IC50 in assay [4], in assay [1] and in assay [3] were 255 µM, 215 µM and 320 µM, respectively. Besides, in assay [2], the inhibition was 91.1%.
With `CCCOC(=O)c1cc(O)c(O)c(O)c1` [PROPYL GALLATE], the figures for the IC50 in assay [4] and in assay [3] were 106 µM and 30.5 µM, respectively.
As to `Cc1ccc(Nc2nnc(-c3cccc(Cl)c3)s2)c(C)c1`, the IC50 in assay [4] came to 124 µM. In addition, the inhibition in assay [2] turned out to be 12.4%.

One may read the IC50 as the midpoint of a concentration-inhibition curve. Broadly, the inhibition is the share of the control response that was lost under treatment. As usually defined, the IC10 is the concentration needed for an effect of 10%.

Source of the values: ChEMBL document CHEMBL1275315, “Synthesis, antioxidant activities and urease inhibition of some new 1,2,4-triazole and 1,3,4-thiadiazole derivatives” (Eur J Med Chem, 2010).
